The text below walks through data of ChEMBL document CHEMBL1157270, “Physalins from Witheringia solanacea as modulators of the NF-kappaB cascade” (J Nat Prod, 2006).

Activity calls are given as the source filed them.

The test system of test [1] is HeLa. As to the kind of experiment: Cytotoxicity against human HeLa cells after 72 hrs by MTT assay. The format is functional, cell-based. The method in brief:
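HeLa cells exposed to compound for 72 h, then incubated 2 h at 37 °C with 0.5 mg/mL MTT. Formazan dissolved in 90% 2-propanol with DMSO. IC50 read from the concentration–response.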
(Formazan colour is commonly taken as a measure of viable cells.)

The test system of test [2] is HeLa. As to the kind of experiment: Inhibition of PMA-induced NF-kappaB activation in human HeLa cells at 16 uM after 7 hrs by IL6/luciferase reporter gene assay. It is filed as cell-based. The method in brief: (§1)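 HeLa cells stably transfected with an IL-6 promoter–luciferase reporter, stimulated with PMA (50 ng/mL final) for 7 h in the presence of compound. Luminescence given as % of RLU of the PMA-stimulated control, mean of three experiments. Active if ≥30% of positive control. Unstimulated cells served as negative control.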
For orientation: A reporter such as luciferase makes a cellular process visible.

Test [3] relates to HeLa. Put plainly: Inhibition of PMA-induced NF-kappaB activation in human HeLa cells at 8 uM after 7 hrs by IL6/luciferase reporter gene assay. The format is cell-based. The method in brief:
as §1

The test system of test [4] is HeLa. Put plainly: Inhibition of PMA-induced NF-kappaB activation in human HeLa cells at 4 uM after 7 hrs by IL6/luciferase reporter gene assay relative to untreated control. The format is cell-based. Further details: scale not given: the % may be the effect or the level left. In outline: as §1
The subject of test [5] is HeLa. Put plainly: Inhibition of PMA-induced NF-kappaB activation in human HeLa cells at 2 uM after 7 hrs by IL6/luciferase reporter gene assay relative to untreated control. It is filed as cell-based. Further details: scale not given: the % may be the effect or the level left. The method in brief:
as §1

Test [6] concerns Jurkat. Put plainly: Inhibition of TNF-alpha-induced NF-kappaB activation in human Jurkat 5.1 cells preincubated for 30 mins measured after 6 hrs by HIV1-LTR luciferase assay. It is filed as cell-based. The method in brief:
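5.1 cells preincubated with compound (5, 10, 20 µM) for 30 min, then stimulated with TNF (2 ng/mL) for 6 h. Lysis in Tris phosphate pH 7.8 buffer with Triton X-100. Luciferase read after subtracting lysis-buffer background and normalised to Bradford protein (RLU/µg). Result expressed as fold induction, mean of three experiments.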

The species named for a further test is Homo sapiens. Put plainly: Inhibition of NF-kappaB activation in human HeLa-Tet-On cells assessed as inhibition of doxycyclin-induced HIV1-LTR transactivation at 5 uM after 6 hrs by luciferase reporter gene assay. The format is cell-based. The method in brief:
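HeLa-Tet-On-Luc cells seeded at 5 × 10^5 cells/mL the day before, then stimulated with doxycycline (2 µg/mL) with or without compound for 6 h. Cells washed in PBS and lysed, and luciferase activity measured.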

The subject of test [7] is Jurkat. Put plainly: Induction of apoptosis in human Jurkat T cells assessed as sub-G0/G1 fraction at 1 uM after 6 hrs by flow cytometry. It is filed as functional. In outline: (§2)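 Jurkat cells (10^6) grown in RPMI 1640 with 10% heat-inactivated FBS, 2 mM glutamine, penicillin and streptomycin, then treated 6 or 24 h. Cells fixed in 70% ethanol for 24 h at 4 °C, washed in PBS with 4% glucose, treated with RNase A (50 U/mL) and stained with PI (20 µg/mL) for 1 h at room temperature. Subdiploid (sub-G0/G1) percentage measured by flow cytometry.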
In general terms: A flow cytometer gives signals particle by particle.

Test [8] concerns Jurkat. Put plainly: Induction of apoptosis in human Jurkat T cells assessed as sub-G0/G1 fraction at 10 uM after 6 hrs by flow cytometry. The format is functional. In outline:
as §2

Test [9] deals with Jurkat. Put plainly: Induction of apoptosis in human Jurkat T cells assessed as sub-G0/G1 fraction at 20 uM after 6 hrs by flow cytometry. The format is functional. The method in brief:
as §2

Test [10] deals with Jurkat. Put plainly: Induction of apoptosis in human Jurkat T cells assessed as sub-G0/G1 fraction at 1 uM after 24 hrs by flow cytometry. It is filed as functional. In outline:
as §2

Test [11] relates to Jurkat. Put plainly: Induction of apoptosis in human Jurkat T cells assessed as sub-G0/G1 fraction at 10 uM after 24 hrs by flow cytometry. The format is functional. In outline:
as §2

Test [12] has as its system Jurkat. As to the kind of experiment: Induction of apoptosis in human Jurkat T cells assessed as sub-G0/G1 fraction at 20 uM after 24 hrs by flow cytometry. It is filed as functional. In outline:
as §2

For test [13], the system named is HeLa. As to the kind of experiment: Cytotoxicity against human HeLa cells at 100 uM. The format is functional, cell-based.
The subject of test [14] is HeLa. Put plainly: Cytotoxicity against human HeLa cells after 7 hrs. It is filed as functional, cell-based. The method in brief: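 HeLa cells stably carrying an IL-6 promoter–luciferase reporter, exposed to compound with PMA (50 ng/mL final) for 7 h. Toxicity judged visually at 40× magnification from changes in cell morphology.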
Test [15] deals with HeLa. As to the kind of experiment: Cytotoxicity against human HeLa cells at 100 ug/mL.

The IC50 is the point on the concentration scale where inhibition reaches its midpoint. As to `C[C@@]12C[C@H]3OC(=O)[C@@H]1CO[C@]14O[C@]5([C@H]2C1=O)[C@@](O)(CC[C@H]1[C@H]4C[C@H]2O[C@]24CC=CC(=O)[C@]14C)C(=O)O[C@@]35C` [PHYSALIN F], in the test on HeLa [1], the IC50 was 2000 nM. Moreover, the result with HeLa [2] and in the test on HeLa [3] was Active. In addition, the Activity in the test on HeLa [4] was 7%; in the test with HeLa [5], 20%; in the test with Jurkat [6] it was “Dose-dependent effect”; in the test with Jurkat [7], 2.71%; in the test on Jurkat [8], 2.07%; in the test with Jurkat [9], 1.64%. Further, the Activity in the test on Jurkat [10] was 50.2%; in the test with Jurkat [11], 58.2%; with Jurkat [12], 64.6%; in the test on HeLa [13] it was “Toxic”; with HeLa [14], “Not toxic”. Besides, the outcome in the test listed under Homo sapiens was inactive.
Take `C[C@@]12C[C@H]3OC(=O)[C@@H]1CO[C@@]14O[C@]5([C@H]2C1=O)[C@@](O)(CC[C@H]1[C@H]4C[C@@H](O)[C@@]2(O)CC=CC(=O)[C@]12C)C(=O)O[C@@]35C`: in the test with HeLa [13], the Activity entry was “Not toxic”.
In the test on HeLa [1], `C[C@]12C(=O)C=CCC1=CC[C@@H]1[C@@H]2CC[C@]2(O)C(=O)O[C@@]3(C)[C@H]4C[C@]5(C)[C@@H](CO[C@@]16O[C@@]32[C@H]5C6=O)C(=O)O4` [PHYSALIN B] gave an IC50 of 2000 nM. The outcome in the test with HeLa [2] and in the test on HeLa [3] was Active. For the same compound, the Activity amounted to 1.83% with Jurkat [7]; 2.08% in the test with Jurkat [8]; 2.08% with Jurkat [9]; 6.27% with Jurkat [10]; 49.7% in the test with Jurkat [11]; 50% in the test with Jurkat [12]. Also, the results for the Activity entry in the test with HeLa [14] and in the test with HeLa [15] were “Not toxic” and “Toxic”, respectively.
